Laboratory results published in ChEMBL document CHEMBL3352716 (ACS Med Chem Lett, 2014).
pIC50: −log10 of the molar value.

What was measured:
MCF7 = assay: Antiproliferative activity against human MCF7 cells assessed as growth inhibition after 72 hrs by MTT assay; format: functional, cell-based; conditions: MCF7, 72 h
How it was run: (§1)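 MTT proliferation assay on human K562 leukaemia, MCF-7 breast adenocarcinoma, Bel-7402 hepatocellular carcinoma and MGC-803 gastric cancer cells. Drug exposure 72 h. IC50 is the concentration inhibiting 50% of cell growth. Means ± SD, n = 3.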

MGC-803 = assay: Antiproliferative activity against human MGC803 cells assessed as growth inhibition after 72 hrs by MTT assay; format: functional, cell-based; conditions: MGC-803, 72 h; how it was run: as §1
K562 = assay: Antiproliferative activity against human K562 cells assessed as growth inhibition after 72 hrs by MTT assay; format: functional, cell-based; conditions: K562, 72 h; how it was run: as §1
[1] = Antiproliferative activity against human Bel7402 cells assessed as growth inhibition after 72 hrs by MTT assay; format: functional, cell-based; conditions: Bel-7402, 72 h; how it was run: as §1
NCI-H460 = assay: Anticancer activity against human NCI-H460 cells by MTT assay; format: functional, cell-based
How it was run: (§2)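 MTT cytotoxicity run on paired parental and transporter-overexpressing lines: SW620 vs ABCB1-overexpressing SW620/AD300, and NCI-H460 vs ABCG2-overexpressing NCI-H460/MX20. IC50 is the concentration inhibiting 50% of cell growth. Concentrations tested up to 100 μM.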

[2] = Anticancer activity against ABCG2-overexpressing human NCI-H460/MX20 cells by MTT assay; format: functional, cell-based; how it was run: as §2
[3] = Anticancer activity against ABCB1-overexpressing human SW620/AD300 cells by MTT assay; format: functional, cell-based; conditions: SW-620; how it was run: as §2
SW-620 = assay: Anticancer activity against human SW620 cells by MTT assay; format: functional, cell-based; how it was run: as §2
Bel-7402 [4] = assay: Selectivity index, ratio of IC50 for human L02 cells to ratio of IC50 for human Bel-7402 cells; format: functional
How it was run: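 Selectivity index is IC50 on normal L-02 liver cells divided by IC50 on Bel-7402 tumour cells. Both IC50 values come from MTT survival curves after 72 h exposure.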

Bel-7402 [5] = assay: Induction of apoptosis in human Bel7402 cells assessed as late apoptotic cells after 48 hrs at 0.5 uM by Annexin V/propidium iodide staining-based flow cytometric analysis (reference value: 5.21%); format: functional
Bel-7402 [6] = assay: Induction of apoptosis in human Bel7402 cells assessed as late apoptotic cells after 48 hrs at 0.125 uM by Annexin V/propidium iodide staining-based flow cytometric analysis (reference value: 5.21%); format: functional
Bel-7402 [7] = assay: Induction of apoptosis in human Bel7402 cells assessed as viable cells after 48 hrs at 0.5 uM by Annexin V/propidium iodide staining-based flow cytometric analysis (reference value: 92.80%); format: functional; conditions: Bel-7402, 48 h, read-out: Activity
Bel-7402 [8] = assay: Induction of apoptosis in human Bel7402 cells assessed as early apoptotic cells after 48 hrs at 0.125 uM by Annexin V/propidium iodide staining-based flow cytometric analysis (reference value: 0.64%); format: functional
[9] = Cell cycle arrest in human Bel7402 cells assessed as cells at G2 phase at 0.5 uM after 48 hrs by propidium iodide staining-based flow cytometric analysis (reference value: 19.52%); format: functional; conditions: Bel-7402
[10] = Cell cycle arrest in human Bel7402 cells assessed as cells at S phase at 0.25 uM after 48 hrs by propidium iodide staining-based flow cytometric analysis (reference value: 40.82%); format: functional; conditions: Bel-7402
Bel-7402 [11] = assay: Induction of apoptosis in human Bel7402 cells assessed as viable cells after 48 hrs at 0.25 uM by Annexin V/propidium iodide staining-based flow cytometric analysis (reference value: 92.80%); format: functional; conditions: Bel-7402, 48 h, read-out: Activity
[12] = Cell cycle arrest in human Bel7402 cells assessed as cells at S phase at 0.125 uM after 48 hrs by propidium iodide staining-based flow cytometric analysis (reference value: 40.82%); format: functional; conditions: Bel-7402
[13] = Cell cycle arrest in human Bel7402 cells assessed as cells at G2 phase at 0.125 uM after 48 hrs by propidium iodide staining-based flow cytometric analysis (reference value: 19.52%); format: functional; conditions: Bel-7402
Bel-7402 [14] = assay: Induction of apoptosis in human Bel7402 cells assessed as necrotic cells after 48 hrs at 0.125 uM by Annexin V/propidium iodide staining-based flow cytometric analysis (reference value: 1.99%); format: functional
[15] = Anticancer activity against human Bel7402 cells assessed as growth inhibition by MTT assay; format: functional, cell-based; conditions: Bel-7402
How it was run: (§3)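 Toxicity compared on human normal liver L-02 cells and human liver cancer Bel-7402 cells run side by side. Survival curves by MTT after 72 h treatment. IC50 is the concentration inhibiting 50% of cell growth.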

[16] = Cell cycle arrest in human Bel7402 cells assessed as cells at G2 phase at 0.25 uM after 48 hrs by propidium iodide staining-based flow cytometric analysis (reference value: 19.52%); format: functional; conditions: Bel-7402
Bel-7402 [17] = assay: Induction of apoptosis in human Bel7402 cells assessed as necrotic cells after 48 hrs at 0.25 uM by Annexin V/propidium iodide staining-based flow cytometric analysis (reference value: 1.99%); format: functional
[18] = Cytotoxicity against human L02 cells by MTT assay; format: cell-based; how it was run: as §3
Bel-7402 [19] = assay: Induction of apoptosis in human Bel7402 cells assessed as early apoptotic cells after 48 hrs at 0.25 uM by Annexin V/propidium iodide staining-based flow cytometric analysis (reference value: 0.64%); format: functional
[20] = Cell cycle arrest in human Bel7402 cells assessed as cells at G1 phase at 0.25 uM after 48 hrs by propidium iodide staining-based flow cytometric analysis (reference value: 39.66%); format: functional; conditions: Bel-7402
Bel-7402 [21] = assay: Induction of apoptosis in human Bel7402 cells assessed as viable cells after 48 hrs at 0.125 uM by Annexin V/propidium iodide staining-based flow cytometric analysis (reference value: 92.80%); format: functional; conditions: Bel-7402, 48 h, read-out: Activity
Bel-7402 [22] = assay: Induction of apoptosis in human Bel7402 cells assessed as necrotic cells after 48 hrs at 0.5 uM by Annexin V/propidium iodide staining-based flow cytometric analysis (reference value: 1.99%); format: functional
Bel-7402 [23] = assay: Induction of apoptosis in human Bel7402 cells assessed as early apoptotic cells after 48 hrs at 0.5 uM by Annexin V/propidium iodide staining-based flow cytometric analysis (reference value: 0.64%); format: functional
[24] = Cell cycle arrest in human Bel7402 cells assessed as cells at G1 phase at 0.5 uM after 48 hrs by propidium iodide staining-based flow cytometric analysis (reference value: 39.66%); format: functional; conditions: Bel-7402
Bel-7402 [25] = assay: Induction of apoptosis in human Bel7402 cells after 48 hrs by Annexin V/propidium iodide staining-based flow cytometric analysis; format: functional, cell-based
[26] = Cell cycle arrest in human Bel7402 cells assessed as cells at G1 phase at 0.125 uM after 48 hrs by propidium iodide staining-based flow cytometric analysis (reference value: 39.66%); format: functional; conditions: Bel-7402
Bel-7402 [27] = assay: Induction of apoptosis in human Bel7402 cells assessed as late apoptotic cells after 48 hrs at 0.25 uM by Annexin V/propidium iodide staining-based flow cytometric analysis (reference value: 5.21%); format: functional
[28] = Cell cycle arrest in human Bel7402 cells assessed as cells at S phase at 0.5 uM after 48 hrs by propidium iodide staining-based flow cytometric analysis (reference value: 40.82%); format: functional; conditions: Bel-7402

C=C1C(=O)[C@]23[C@H](OC(=O)c4ccc(N(CCCl)CCCl)cc4)[C@H]1CC[C@H]2[C@@]12CO[C@@]3(O)[C@@H](O)[C@@H]1C(C)(C)CC[C@@H]2OC(C)=O
pIC50 (MCF7): 6.04 | pIC50 (MGC-803): 5.42 | pIC50 (K562): 5.87 | pIC50 [1]: 5.62

C=C1C(=O)[C@]23[C@H](OC(=O)[C@H](Cc4ccc(N(CCCl)CCCl)cc4)NC(=O)OC(C)(C)C)[C@H]1CC[C@H]2[C@@]12CO[C@@]3(O)[C@@H](O)[C@@H]1C(C)(C)CC[C@@H]2O
pIC50 (MCF7): 5.49 | pIC50 (MGC-803): 5.17 | pIC50 (K562): 5.85 | pIC50 [1]: 5.63

C=C1C(=O)[C@]23[C@H](OC(=O)CCC(=O)N[C@@H](Cc4ccc(N(CCCl)CCCl)cc4)C(=O)OC)[C@H]1CC[C@H]2[C@@]12CO[C@@]3(O)[C@@H](O)[C@@H]1C(C)(C)CCC2=O
pIC50 (MCF7): 5.54 | pIC50 (MGC-803): 5.47 | pIC50 (K562): 5.78 | pIC50 [1]: 5.85

C=C1C(=O)[C@]23[C@H](OC(=O)CCCc4ccc(N(CCCl)CCCl)cc4)[C@H]1CC[C@H]2[C@@]12CO[C@@]3(O)[C@@H](O)[C@@H]1C(C)(C)CC[C@@H]2OC(C)=O
pIC50 (MCF7): 6.10 | pIC50 (MGC-803): 5.65 | pIC50 (K562): 5.96 | pIC50 [1]: 5.86

C=C1C(=O)[C@]23[C@H](OC(=O)CCC(=O)N[C@@H](Cc4ccc(N(CCCl)CCCl)cc4)C(=O)OC)[C@H]1CC[C@H]2[C@@]12CO[C@@]3(O)[C@@H](O)[C@@H]1C(C)(C)CC[C@@H]2O
pIC50 (MCF7): 4.84 | pIC50 (MGC-803): 5.03 | pIC50 (NCI-H460): 4.55 | pIC50 [2]: < 4.00 | pIC50 (K562): 5.05 | pIC50 [3]: 4.83 | pIC50 [1]: 5.08 | pIC50 (SW-620): 4.86

C=C1C(=O)[C@]23[C@H](OC(=O)CCCc4ccc(N(CCCl)CCCl)cc4)[C@H]1CC[C@H]2[C@@]12CO[C@@]3(O)[C@@H](O)[C@@H]1C(C)(C)CCC2=O
pIC50 (MCF7): 5.65 | pIC50 (MGC-803): 5.40 | pIC50 (K562): 5.63 | pIC50 [1]: 5.60

C=C1C(=O)[C@]23[C@H](OC(=O)c4ccc(N(CCCl)CCCl)cc4)[C@H]1CC[C@H]2[C@@]12CO[C@@]3(O)[C@@H](O)[C@@H]1C(C)(C)CC[C@@H]2O
pIC50 (MCF7): 6.17 | Ratio IC50 (Bel-7402 [4]): 8.06 | Activity (Bel-7402 [5]): 37.51% | pIC50 (MGC-803): 5.96 | Activity (Bel-7402 [6]): 10.77% | pIC50 (NCI-H460): 5.63 | viability at 0.5 µM (Bel-7402 [7]): 50.7% | Activity (Bel-7402 [8]): 1.11% | Activity [9]: 4.46% | Activity [10]: 44.8% | viability at 0.25 µM (Bel-7402 [11]): 75.8% | Activity [12]: 41.3% | Activity [13]: 13% | Activity (Bel-7402 [14]): 2.12% | pIC50 [15]: 6.30 | Activity [16]: 9.98% | pIC50 [2]: 5.54 | Activity (Bel-7402 [17]): 1.23% | pIC50 [18]: 5.39 | Activity (Bel-7402 [19]): 3.14% | Activity [20]: 45.2% | pIC50 (K562): 5.95 | viability at 0.125 µM (Bel-7402 [21]): 87.1% | Activity (Bel-7402 [22]): 1.29% | pIC50 [3]: 5.73 | pIC50 [1]: 6.30 | Activity (Bel-7402 [23]): 10.53% | Activity [24]: 52% | Activity (Bel-7402 [25]): Dose-dependent effect | pIC50 (SW-620): 5.71 | Activity [26]: 45.6% | Activity (Bel-7402 [27]): 19.85% | Activity [28]: 43.6%

N[C@@H](Cc1ccc(N(CCCl)CCCl)cc1)C(=O)O [MELPHALAN]
pIC50 (MCF7): 4.71 | pIC50 (MGC-803): 4.43 | pIC50 (K562): 4.48 | pIC50 [1]: 4.61
